Results from paper PMC4063182 (Journal of the American Chemical Society, 2014).
Positions count from the first letter of the chain named. Where two headings read alike, the source gives them in different places.

What was measured:
ferric WT DHP B [1] = molecular target: T1, ferric WT DHP B (Amphitrite ornata, UniProt Q9NAV7); experiment: 5-haloindole binding studies
T1 sequence (Q9NAV7 1-138): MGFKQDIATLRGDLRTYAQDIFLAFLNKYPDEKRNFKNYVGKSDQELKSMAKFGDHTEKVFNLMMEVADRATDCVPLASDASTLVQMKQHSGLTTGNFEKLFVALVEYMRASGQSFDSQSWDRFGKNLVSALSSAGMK

DHP B Oxyferrous = molecular target: T2, DHP B Oxyferrous (Amphitrite ornata, UniProt Q9NAV7); experiment: H2O2-dependent oxidation of haloindoles monitored by HPLC, oxyferrous enzyme; format: biochemical; details: DHP B Oxyferrous 10 μM; [haloindole] = [H2O2] = 500 μM; pH 7, 25 °C, 5 min
T2 sequence (Q9NAV7 1-138): T1 sequence (Q9NAV7 1-138)
In short: (§1)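 Triplicate reactions at 25 °C, pH 7, in 5% MeOH/100 mM KPi. Enzyme (10 μM final; ferric isoenzyme A or oxyferrous DHP B) was premixed with haloindole (500 μM), and reactions were started with 500 μM H2O2. After 5 min, reactions were quenched with excess catalase and diluted 10-fold in buffer. Analysis was by C18 reverse-phase HPLC (water/TFA to MeCN gradient) with diode-array detection, quantified against standard calibration curves.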

oxyferrous DHP B = molecular target: T3, oxyferrous DHP B (Amphitrite ornata, UniProt Q9NAV7); experiment: Stopped-flow UV-vis with oxyferrous DHP B / Compound II; format: biochemical; details: preincubated with 2.5 equiv 5-Br-indole, 5 equiv H2O2, pH 7
T3 sequence (Q9NAV7 1-138): T1 sequence (Q9NAV7 1-138)
In short: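 Single-mixing rapid-scan stopped-flow at 20 °C in 5% MeOH/100 mM KPi, pH 7.0. Oxyferrous DHP B (10 μM) was preincubated with 2.5 equiv 5-Br-indole, then rapidly mixed with 5 equiv H2O2. 800 spectra were collected over 83 s. Spectra were fitted to component species to obtain relative concentration time courses.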

[2] = molecular target: T4, DHP B(Y28F/Y38F) Compound I (Amphitrite ornata, UniProt Q9NAV7, Y29F/Y39F); experiment: Double-mixing stopped-flow UV-vis, preformed Compound I; format: biochemical
T4 sequence (Q9NAV7 1-138 Y29F/Y39F): T1 sequence (Q9NAV7 1-138) with Y29F, Y39F

[3] = molecular target: horse heart myoglobin (hhMb) (Equus caballus, UniProt P68082); experiment: H2O2-dependent oxidation of 5-Br-indole monitored by HPLC, myoglobin; format: biochemical; details: hhMb 10 μM; [haloindole] = [H2O2] = 500 μM; pH 7, 25 °C, 5 min; n.d. = none detected
Chain of horse heart myoglobin (hhMb) (P68082 whole entry): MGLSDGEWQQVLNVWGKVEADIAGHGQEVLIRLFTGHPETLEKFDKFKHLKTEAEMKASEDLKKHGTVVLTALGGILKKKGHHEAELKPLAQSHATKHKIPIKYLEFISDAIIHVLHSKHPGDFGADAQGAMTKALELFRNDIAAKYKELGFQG

ferric WT DHP B [4] = molecular target: T1, ferric WT DHP B; experiment: H2O2-dependent oxidation of haloindoles monitored by HPLC; format: biochemical; details: for conversion (%): 5 min
In short: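 Triplicate reactions at 25 °C in 5% MeOH/100 mM KPi, pH 7, unless pH varied. Ferric DHP B (10 μM final) was premixed with substrate (500 μM final), and reactions were started with H2O2 (500 μM). Additives: 10% v/v DMSO, 500 μM mannitol, SOD, or buffer containing 500 mM sodium formate. Reactions were quenched with excess catalase after 5 min and diluted 10-fold. C18 reverse-phase HPLC used photodiode-array detection, with conversion from standard calibration curves.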

DHP A Ferric = experiment: H2O2-dependent oxidation of haloindoles monitored by HPLC, isoenzyme A; format: biochemical, Amphitrite ornata; details: DHP A Ferric 10 μM; [haloindole] = [H2O2] = 500 μM; pH 7, 25 °C, 5 min
In short: as §1

[5] = molecular target: T5, horseradish peroxidase (HRP) (Armoracia rusticana, UniProt P00433); experiment: H2O2-dependent oxidation of 5-Br-indole monitored by HPLC, HRP; format: biochemical; details: HRP 10 μM; [haloindole] = [H2O2] = 500 μM; pH 7, 25 °C, 5 min; n.d. = none detected
T5 sequence (P00433 31-338 limits assumed): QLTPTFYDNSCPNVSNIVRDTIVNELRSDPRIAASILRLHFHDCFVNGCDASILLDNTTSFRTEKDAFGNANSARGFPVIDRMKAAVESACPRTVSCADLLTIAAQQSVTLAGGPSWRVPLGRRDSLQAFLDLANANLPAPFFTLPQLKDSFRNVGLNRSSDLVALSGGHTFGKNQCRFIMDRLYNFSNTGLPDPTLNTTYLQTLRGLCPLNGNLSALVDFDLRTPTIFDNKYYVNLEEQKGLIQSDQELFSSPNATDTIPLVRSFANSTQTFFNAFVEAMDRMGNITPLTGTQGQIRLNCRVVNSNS

WT DHP B Compound ES = molecular target: T6, WT DHP B Compound ES (Amphitrite ornata, UniProt Q9NAV7); experiment: Double-mixing stopped-flow UV-vis, preformed Compound ES; format: biochemical
T6 sequence (Q9NAV7 1-138): T1 sequence (Q9NAV7 1-138)
In short: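 Double-mixing rapid-scan stopped-flow UV-vis at 20 °C in 5% MeOH/100 mM KPi, pH 7. Ferric wild-type DHP B (10 μM) was mixed with 10 equiv H2O2 and aged 350 ms to accumulate Compound ES. It was then mixed with 10, 25 or 50 equiv 5-Br-indole, and 800 scans were taken over 83 s. Spectra were fitted to component time courses.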

ferric DHP B = molecular target: T7, ferric DHP B (Amphitrite ornata, UniProt Q9NAV7); experiment: Reactivity studies of 5-Br-3-oxindole by UV-vis; format: biochemical
T7 sequence (Q9NAV7 1-138): T1 sequence (Q9NAV7 1-138)
In short: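 5-Br-3-acetoxyindole (250 μM) was incubated <1 min with or without 10 μM ferric wild-type DHP B in 5% MeOH/100 mM KPi, pH 7, in a quartz cuvette. Porcine liver esterase (45 U) started the reaction, and UV-vis spectra were taken over time, aerobically or anaerobically (argon-degassed solutions, glovebox, sealed cuvette). Indigo product was quantified at 659 nm using ε = 22 140 M–1 cm–1.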

ferric WT DHP B [6] = molecular target: T1, ferric WT DHP B; details: cited from earlier work
[7] = DHP B Ferric, anaerobic, [haloindole] = [H2O2] = 500 μM, pH 7, 25 °C
[8] = 10 equiv 5-Br-indole, 10 equiv H2O2, pH 7
[9] = read-out: apparent dissociation constant (Kd), 10 μM ferric WT DHP B, 100 mM KPi pH 7, 10% MeOH

## Fc1ccc2[nH]ccc2c1 [5-F-indole]
Ferric WT DHP B [1]; even at the highest concentrations tested (up to 100 equiv)
  changes in the optical difference spectra upon binding: No significant changes

## Brc1ccc2[nH]ccc2c1 [5-Br-indole]
DHP B Oxyferrous
  conversion (%): 44.9 (±4.8) %
Ferric WT DHP B [1]
  Kd: 150 ± 10 µM
Oxyferrous DHP B
  kobs, conversion of oxyferrous DHP B to Compound II: (3.30 ± 0.01) × 10^–2 s^–1
[2]; 10 equiv 5-Br-indole
  time to conversion to oxyferrous DHP B(Y28F/Y38F): 697 s
[2]; 50 equiv 5-Br-indole
  time to conversion to oxyferrous DHP B(Y28F/Y38F): 120 s
[3]
  conversion (%): no reactivity
Ferric WT DHP B [4]; DHP B Ferric + 500 μM 4-BP, pH 7, 25 °C
  conversion (%): 23.2 (±5.1) %
Ferric WT DHP B [4]; DHP B Ferric + 500 μM mannitol, pH 7, 25 °C
  conversion (%): 46.2 (±1.6) %
Ferric WT DHP B [4]; DHP B Ferric + 500 mM formate, pH 7, 25 °C
  conversion (%): 45.8 (±1.1) %
Ferric WT DHP B [4]; DHP B Ferric + 10% DMSO, pH 7, 25 °C
  conversion (%): 45.0 (±4.4) %
Ferric WT DHP B [4]; DHP B Ferric + SOD ∼2 U/μL, pH 7, 25 °C
  conversion (%): 46.1 (±0.7) %
Ferric WT DHP B [4]; [7]
  conversion (%): 53.3 (±0.3) %
Ferric WT DHP B [4]; DHP B Ferric, pH 5, 25 °C
  conversion (%): 63.4 (±0.1) %
Ferric WT DHP B [4]; DHP B Ferric, pH 6, 25 °C
  conversion (%): 54.7 (±1.9) %
Ferric WT DHP B [4]; DHP B Ferric, pH 8, 25 °C
  conversion (%): 34.4 (±2.4) %
DHP A Ferric
  conversion (%): 20.3 (±1.7) %
[5]
  conversion (%): no reactivity
WT DHP B Compound ES; [8]
  kobs, formation of mixture of oxyferrous and ferric DHP B at longer observation times: (1.39 ± 0.08) × 10^–2 s^–1
  kobs, reduction of preformed Compound ES to ferric DHP B: (2.54 ± 0.05) × 10^5 M^–1 s^–1
WT DHP B Compound ES; ≥25 equiv 5-Br-indole
  time for reduction of Compound ES (within mixing time): < 2.5 ms

## Clc1ccc2[nH]ccc2c1 [5-Cl-indole]
Ferric WT DHP B [1]; [9]
  Kd: 317 ± 23 µM

## Brc1cccc2[nH]ccc12 [4-Br-indole]
Ferric WT DHP B [4]; [7]
  conversion (%): 40.1 (±0.9) %
DHP A Ferric
  conversion (%): 15.7 (±0.7) %

## c1ccc2[nH]ccc2c1 [indole]
Ferric WT DHP B [4]; ferric WT DHP B, pH 7
  reactivity lower than 5-Br-indole: 2 fold

## O=C1/C(=C2\Nc3ccc(Br)cc3C2=O)Nc2ccc(Br)cc21 [5,5′-Br2-indigo, (E)-5,5′-dibromo-[2,2′-biindolinylidene]-3,3′-dione]
Ferric DHP B; DHP present
  5,5′-Br2-indigo formation aerobic versus anaerobic: ~4 fold
Ferric DHP B; aerobic, after 5 min
  5,5′-Br2-indigo formed in the presence of DHP versus the absence of enzyme: 45 fold
Ferric DHP B; anaerobic, 10 μM DHP, after 10 min
  5,5′-Br2-indigo concentration formed from 5-Br-3-oxindole: ~8 µM
Ferric WT DHP B [4]; 5-Br-indole 500 μM, DHP B 10 μM, H2O2 500 μM, pH 7, 1a determined from mass balance
  product distribution of 5-Br-indole reaction (HPLC): ~2%

## Ic1ccc2[nH]ccc2c1 [5-I-indole]
Ferric WT DHP B [1]; [9]
  Kd: 62 ± 10 µM

## Oc1ccc(Br)cc1 [4-bromophenol, reference compound]
Ferric WT DHP B [4]; in the presence of 500 μM 4-bromophenol
  attenuation in reactivity of 5-Br-indole: 2 fold
Ferric WT DHP B [6]
  Kd: ~1200 µM
